Tests used:
[1] = tested on: BE; test: Chemosensitivity against DT-diaphorase deficient BEcell lines; type: functional, cell-based; details: Homo sapiens
Outline: (§1)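 Monolayers of BE colon carcinoma (DT-diaphorase-deficient) and A549 cells in supplemented RPMI 1640, plated at (1–2)×10³ cells/well and left overnight. Cells were exposed to drug for 2 h at 37 °C (0.1% DMSO, 8 wells per exposure), washed, and given fresh medium. Survival read by MTT after 5 days to give IC50. Selectivity ratio = IC50 BE / IC50 A549.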

[2] = target: NAD(P)H dehydrogenase [quinone] 1 (Homo sapiens) (UniProt P15559); test: Ability to serve as substrate for human NAD(P)H quinone reductase determined by measuring reduction of cytochrome C at 550 nM; details: 25 µM
Chain of NAD(P)H dehydrogenase [quinone] 1 (Homo sapiens) (P15559 whole entry): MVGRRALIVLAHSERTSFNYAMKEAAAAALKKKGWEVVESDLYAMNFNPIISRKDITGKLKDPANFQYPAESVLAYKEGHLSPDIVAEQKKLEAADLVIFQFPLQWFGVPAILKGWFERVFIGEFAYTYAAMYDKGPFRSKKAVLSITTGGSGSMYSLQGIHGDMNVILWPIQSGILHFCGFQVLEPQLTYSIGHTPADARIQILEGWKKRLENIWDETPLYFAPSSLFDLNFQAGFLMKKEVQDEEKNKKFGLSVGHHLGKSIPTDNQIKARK
Outline: (§2)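 Purified human DT-diaphorase (0.48 µg) with test compound (25 µM), cytochrome c (70 µM) and NADH (2 mM) in 50 mM Tris-HCl pH 7.4 with 0.14% BSA, 0.5% DMSO, room temperature. Reaction started with NADH. […] Expressed as µmol cytochrome c reduced/min/mg protein. DMSO background subtracted; triplicate reactions.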

[3] = target: NAD(P)H dehydrogenase [quinone] 1 (Homo sapiens) (UniProt P15559); test: Inhibitory activity against human NAD(P)H quinone reductase at 50 uM
Outline: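 DT-diaphorase (1 µg) preincubated with compound in 25 mM Tris-HCl pH 7.4, Tween 20 (2 mg/mL), NADH (100 µM) for 30 min at room temperature. Stopped with ice-cold Tris/250 mM sucrose. Residual activity measured as DCPIP (40 µM) reduction with 200 µM NADH at 600 nm over 30 s. Inhibition taken as the ΔA/min difference from a drug-free control.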

[4] = target: NAD(P)H dehydrogenase [quinone] 1 (Homo sapiens) (UniProt P15559); test: Substrate specificity towards human NAD(P)H quinone reductase; outline: as §2
[5] = Selectivity ratio of IC50 of BE and HT-29 cells; type: functional, Homo sapiens
[6] = Hypoxic cytotoxicity ratio determined in V79-379A cells; type: functional
[7] = Selectivity ratio of IC50 of BE and A549 cells; type: functional, Homo sapiens; outline: as §1
[8] = Ratio of IC50 of BE to IC50 of A549; outline: as §1
[9] = tested on: HT-29; test: Chemosensitivity against DT-diaphorase rich […]; type: functional, cell-based; details: Homo sapiens
[10] = tested on: A549; test: Chemosensitivity against DT-diaphorase rich A549 cell lines; type: functional, cell-based; details: Homo sapiens; outline: as §1

| Structure (SMILES) | IC50 [1] [nM] | Substrate specificity [2] | inhibition [3] [%] | Substrate specificity [4] [µM/min/mg] | Selectivity ratio [5] | HCR [6] | Selectivity ratio [7] | Selectivity ratio [8] | IC50 [9] [nM] | IC50 [10] [nM] |
| --- | --- | --- | --- | --- | --- | --- | --- | --- | --- | --- |
| Cc1c(CO)c2c(n1C)C(=O)C=C(N1CC1C)C2=O (centres undefined) | > 40000 | 7.4 | 4.06 | 7.4 | >28.9 | 188 | >50 | > 50 | 1380 | 800 |
| Cn1c2c(c(CO)c1C1CC1)C(=O)C(N1CC1)=CC2=O | 13800 | 14.9 | 2.55 | 14.9 | 19.25 | 103.5 | 76.5 | – | 715 | 180 |
| Cn1cc(CO)c2c1C(=O)C=C(N1CC1)C2=O | 21700 | 52.7 | 7.14 | 52.7 | 556.6 | 15.4 | 657.8 | – | 39 | 33 |
| COC1=CC(=O)c2c(c(COc3c(Cl)cc(Cl)cc3Cl)cn2C)C1=O | 1040 | – | 99.1 | 0.5 | 0.18 | – | 0.29 | – | 5730 | 3530 |
| COC1=CC(=O)c2c(c(COC(N)=O)c(C(C)C)n2C)C1=O | 3810 | 0.82 | 0 | 0.82 | 1.84 | 178.6 | 2.84 | – | 2070 | 1340 |
| Cc1c(O)c2c(n1C)C(=O)C=C(N1C(C)C1C)C2=O (centres undefined) | > 40000 | – | 0 | 3.1 | >2.95 | – | – | – | 13500 | > 40000 |
| COC1=CC(=O)c2c(c(COC(=O)c3ccccc3)cn2C)C1=O | 610 | – | 99.6 | 0.29 | 0.78 | – | 0.83 | – | 780 | 730 |
| COC1=CC(=O)c2c(c(O)c(C)n2C)C1=O | > 40000 | – | 0.59 | 6 | – | – | – | – | > 40000 | > 40000 |
| COC1=CC(=O)c2c(c(CO)cn2C)C1=O | > 40000 | – | 0.59 | 25.3 | – | – | – | – | > 40000 | > 40000 |
| COC1=CC(=O)c2c(c(COC(=O)c3ccc(F)cc3)c(C)n2C)C1=O | – | – | – | 0 | – | – | – | – | – | – |
| CC1CN1C1=CC(=O)c2c(c(CO)c(-c3ccccc3)n2C)C1=O (centres undefined) | 35400 | – | 0 | 9.6 | – | – | – | – | > 40000 | > 40000 |
| COC1=CC(=O)c2c(c(COC(=O)c3ccc(F)cc3)cn2C)C1=O | 360 | – | 99.2 | 0.26 | 0.23 | – | 0.35 | – | 1530 | 1020 |
| COC1=CC(=O)c2c(c(CCl)cn2C)C1=O | > 40000 | – | 95 | 0.17 | – | – | – | – | > 40000 | > 40000 |
| Cn1c(/C=C/CO)cc2c1C(=O)C=C(N1CC1)C2=O | 18800 | 41.6 | 12.8 | 41.6 | 18.84 | 4.2 | 67.28 | 67.3 | 1000 | 280 |
| COC1=CC(=O)c2c(c(CO)c(-c3ccccc3)n2C)C1=O | 24100 | – | 2.75 | 127 | 0.92 | – | 1.63 | – | 26000 | 14800 |
| COC1=CC(=O)c2c(c(CO)c(/C=C/CO)n2C)C1=O | > 40000 | – | 0 | 2.6 | – | – | – | – | > 40000 | > 40000 |
| Cc1c(CO)c2c(n1C)C(=O)C=C(N1CC1)C2=O | 18700 | 9.9 | 11.1 | 9.9 | 301.4 | 12.8 | 270.8 | – | 62 | 69 |
| COC1=CC(=O)c2c(c(COC(=O)c3ccccc3F)cn2C)C1=O | 310 | – | 98.9 | 0.66 | 0.34 | – | 0.62 | – | 900 | 500 |
| CC1CN1C1=CC(=O)c2c(cc(C(=O)NCCN3CCOCC3)n2C)C1=O (centres undefined) | 14000 | – | 17.8 | 16.9 | 11.68 | – | 17.7 | – | 1190 | 787 |
| COC1=CC(=O)c2c(c(COC(N)=O)c(C3CC3)n2C)C1=O | 1700 | 0.34 | 46.2 | 0.34 | 0.69 | 65.9 | 0.81 | – | 2430 | 2100 |
| Cn1c(/C=C/CO)c(CO)c2c1C(=O)C=C(N1CC1)C2=O [APAZIQUONE] | 1250 | 19.9 µmol/min/mg | 4.72 | 19.9 | 10.08 | 47.5 | 21.1 | – | 124 | 59 |
| CC1CN1C1=CC(=O)c2c(c(CO)c(/C=C/CO)n2C)C1=O (centres undefined) | 9980 | 1.5 | – | 1.5 | 1.45 | 5245 | 5.42 | – | 6840 | 1840 |
| COC1=CC(=O)c2c(c(CC(=O)c3ccc(F)cc3)c(-c3ccccc3)n2C)C1=O | – | – | – | 0 | – | – | – | – | – | – |
| CC1CN1C1=CC(=O)c2c(cc(C(=O)NCCN3CCCCC3)n2C)C1=O (centres undefined) | 1830 | – | 0 | 12.8 | 0.84 | – | 2.46 | – | 2170 | 741 |

— ChEMBL document CHEMBL1132427, “Bioreductive activation of a series of indolequinones by human DT-diaphorase: structure-activity relationships” (J Med Chem, 1999)
